Tested on: MS2 coat protein
Experiment: apparent Kd, MS2 coat protein; higher = weaker binding; RNA-MaP array
Method in brief: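 Designed RNAs were transcribed in place on an Illumina sequencing chip from sequenced DNA templates. At room temperature and with or without input ligand, they were incubated with fluorescently labeled MS2 coat protein from 1.5 nM to 3 μM, for 0.8–1.5 h at the lowest and 10–20 min at the highest concentrations. Apparent Kd is the median of the binding-curve fits made per cluster, with designs measured on fewer than 10 clusters excluded.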

[1] = designed as: OFF switch for flavin mononucleotide, no ligand
[2] = ligand present: flavin mononucleotide, designed as: OFF switch for flavin mononucleotide
[3] = designed as: ON switch for flavin mononucleotide, no ligand
[4] = ligand present: flavin mononucleotide, designed as: ON switch for flavin mononucleotide
[5] = designed as: ON switch for theophylline, no ligand
[6] = ligand present: theophylline, designed as: ON switch for theophylline

Sequence	apparent Kd [1] [nM]	apparent Kd [2] [nM]	apparent Kd [3] [nM]	apparent Kd [4] [nM]	further results
GCACGAGUAAGACCUGACUUCAACAAUGAUACCAGACUAGUAAACGUCCCUUGGCAGCAUCAGACAUGAGGAUCACCCAUGUGGC					apparent Kd (designed as: OFF switch for theophylline, no ligand): 27 nM; apparent Kd (ligand present: theophylline, designed as: OFF switch for theophylline): 29.4 nM
UUAGGUGCAGGAUAUACAAGACUUAGUAGGAUACCAGACCUACAUGAGGAUCACCCAUGUAGAAGGGCAAUGCA	20.6	16.9			
AACAUGAGGAUCACCCAUGUUAGAAUAACAACGGAAAUAACAGAGGAUAUCGUUAAUUAAUAGCGCGAGAAGGCAGAAUUCAAA			6.86	5.95	
GUACAUUUUGCAGGAUAUGUUCAAUACAUGAGGAUCACCCAUGUUCCCUGCUCGGGUCGAGCAUAACAGAAGGGCACUAUAUGU			28.9	12.1	
AGUUGAGGAGGAUAUACAUGAGGAUCACCCAUGUGACUGUGUCUGUUGCGCUGGAUCGGUAGAAGGCCUUAGUA	12.2	16.4			
GAAGAACCCGGAGGAUAUGCAAAGGAACAUGAGGAUCACCCAUGUUUCUUUCGGAAAUCUAGUGAGCAGAAGGCCGAAAGGAAC			13.1	7.95	
AAGGUCCAAGAGAAGGCGCUCAUGGGAUCAAGACAUGAGGAUCACCCAUGUUGGCGCAGCACAAGCGAGGAUAUCUCCACCGGC			420	330	
UUGUUUAGGAUAGGAUAUAGGUCUAAAAGUGAGUCGGACAUGAGGAUCACCCAUGUGGGUGCGAUCUAGAAGGAUCCGCCGCGG	754	269			
CCAGGACAUGAGGAUCACCCAUGUACGGUCAGCGAAGGAUAUAUUGCGUGGCGAGUGCUGAUAGAAGGUCGUAAAC			15	10.9	
AAGCCCAGGACGGCCGCCACUGUAAAAUGGUGGUUCGCCUGUAAGAACAUGAGGAUCACCCAUGUCAGGACCGGGUCCACGAGUU					apparent Kd (designed as: OFF switch for tryptophan, no ligand): 17.6 nM; apparent Kd (ligand present: tryptophan, designed as: OFF switch for tryptophan): 27.1 nM
GAUGCAACGCAGAAGGUAACCCAAUUAGGAGAUCUACAUGAGGAUCACCCAUGUAUUUGGAAAAUUAAGGAUAUGCCGAGGAUC	14.7	19.5			
AAUGGAAGGGAGAAGGCACGCUCUGUCGAACCGUGAGGAUAUCCAUCGGGUAAUAUACAUGAGGAUCACCCAUGUGGCGUCCAG			25.8	14.6	
GAAUUAAAUCAAGGAUAUCUGUGGAAGCGGACCUCUUACAUGAGGAUCACCCAUGUUCGCGAGCAAGAGAAGGUGAUUAGCGAA	414	131			
AUAGGGCGACAGAAGGGCAGUGCACGCAUUGCUGCAGGAUAUGUGGUCCACAUGAGGAUCACCCAUGUAGUAAUAUCUUGUAGU			104	71.2	
CGGUCACAUGAGGAUCACCCAUGUAAGGAUAUAGAUGUCUGUGUCAACCGACGGGCUUCUAGAAGGUACGGAUG	18.6	18.1			
AACAAGGACAGAGGAUAUAUCAACAUUGAAGUAAUAGAAGGCUGAGAGAAUGAGACUCAUAAACAUGAGGAUCACCCAUGUAAC	82.2	81.4			
UCCUUACACAUGAGGAUCACCCAUGUAUCCACAGGUUGAGGGCAGGAUAUACAUAAUUUGACCUUGUAGAAGGGCCUGACAAAA	213	103			
GAUAGUGAUCCGGGUUACAUGAGGAUCACCCAUGUUACAAAUAGAAGGUCAGAACAAAAUUGAAAGAAGGAUAUAUUUUCAUUG	44.1	39.6			
UAUUAACAUGAGGAUCACCCAUGUUAUAGAGACCUAGGAUAUGCUUGCAUCCUCGCUCGUGCAGAAGGAGGUUUAU			7.08	5.88	
UUUCGUAACCAACAUGAGGAUCACCCAUGUAGAAAGUUCCUAAGAAGGACAUAACCCAAUAGCAUGUAGGAUAUAAGUAAUCAC			12.1	10.8	
CCAGUUGACUAGAAGGCAAUACGGAUAAAGUAACUGACCACAUGAGGAUCACCCAUGUAUCCCAUUGAGGAUAUAGCAUUAAGU	44.2	25.8			
GCGUUGGCCACGGCCGCCACUCAGGUACCGCGCGUAGUGAACUUACAUGAGGAUCACCCAUGUCUGAGGACCGGGUGGCCGCCAC					apparent Kd (designed as: ON switch for tryptophan, no ligand): 37.3 nM; apparent Kd (ligand present: tryptophan, designed as: ON switch for tryptophan): 46.2 nM
UCCAGACAUGAGGAUCACCCAUGUUCAUGCCUCGGAGGAUAUCUAUGGGUGGAGGACUUUAGAGAAGGCCGAUCCG			674	458	
AUCGAUAAGAAGAAGGCAUUGGCGAUGACGUUAUGAGGAUAUUCAACUACAGCUUGACCACUACAUGAGGAUCACCCAUGUGAA			19.6	12.1	

Sequence	apparent Kd [1] [nM]	apparent Kd [2] [nM]	apparent Kd [3] [nM]	apparent Kd [4] [nM]	further results
GGCUGACAUGAGGAUCACCCAUGUAGUGAUACCAGUAAGAGAAUAUACCCUUGGCAGCACAGGUAACAACUCGUCUCCAAAGUAA					apparent Kd [5]: 42.7 nM; apparent Kd [6]: 78.9 nM
AGCAGCCCUAAAGGAUAUUUGCGCGAGCAAAGCAAAGAAGGUUAAGGGUGGGCUUCAGAGACUACAUGAGGAUCACCCAUGUCC			448	112	
CCCACGUACGAGAAGGCACCGGUUUGAUCCACGUAAGUCCUUUACAUGAGGAUCACCCAUGUAGGUGAGGAUAUCGUCAUGACU	160	264			
GGCGUGUACACAGGAUAUGAUACAUGAGGAUCACCCAUGUUCGCGCUGGAUCUACGUGAGAACGAUCAGAAGGGUGCUGCAGGG			398	229	
UUCUGGCCGCAGAAGGAGGAUCUGGUUGAAAUCCUAGGAUAUGCAUCUAACCACUGGUCCACAUGAGGAUCACCCAUGUCAGAC	16.3	12.4			
CAAUGGACGGUAGGAUAUGUACUAGAGAAGCAGACAGAAGGACCUAGUCCGACAUGAGGAUCACCCAUGUGAAACCCGGUCCAG	6.83	6.44			
AGGAGACAUGAGGAUCACCCAUGUCCAGAUACCAGAAUGUCUUUGUUCCCUUGGCAGCUGUGGAAAUCUGACCUGCCUCGGUCUG					apparent Kd [5]: 14.2 nM; apparent Kd [6]: 15.7 nM
AUUACCCAAGGAUAUUGCAAUUGAGACAUGAGGAUCACCCAUGUACUUCCGGGUGUCAAUCAAGAAGGUGGAUGUU	23.1	20.9			
AAAUUACACGAGAAGGGCAGUGAAUAUCUGUCUGCAGGAUAUCGCUACAUGAGGAUCACCCAUGUUUUCAGUAGUACUAGCGAA	9.74	9.06			
AGUGGACUGAGGCAGGAUAUCUAUUCAGGAACAUGAGGAUCACCCAUGUCAUGAAAUGACUCGUGAGAGAAGGGCCGUCAACUUAU			22.9	29.5	
UACUUUGUAUGCAAGGAUAUCCAGGAUUCUACAUGAGGAUCACCCAUGUCAAAUACUAUGCAACGGGAGAAGGUGCAUAACAUCAU			16.5	12.2	
AUUUAGCAUAUACAUGAGGAUCACCCAUGUCUGAUACAUAGUAGAAGGCCCGUUAAGACAUACAGGGAGGAUAUACGUACAUGU			49	9.85	
UCCACACAUGAGGAUCACCCAUGUUGAGAUACCAGUAAACCAAAAUACCCUUGGCAGCUCCUACGCUCUUACAGCGGGAAUAUCC					apparent Kd [5]: 15.8 nM; apparent Kd [6]: 23.1 nM
GGGCCACAUAAGAAGGUGAGCCACAGCGGCGUUCAAGGAUAUUAUAGGUAACCCACCAGACAUGAGGAUCACCCAUGUAGUGUC			36.7	25.2	
CAAAUGAGAGGAUAUACAAUUAGAUUUCAAAGUCACAUCAGACAUGAGGAUCACCCAUGUAGAAGGCUCGGAUA	23.7	193			
AAGGAACAUGAGGAUCACCCAUGUGCUUGCCAGCAAGGAUAUGGUUGUGACAUCUAUAUGCCAGAAGGUGCCGGAC			286	85.6	
GGCACACAUGAGGAUCACCCAUGUGGCGAUACCAGUUGAUGGUAAAACCCUUGGCAGCGCCAGUCACAUGCAGAUAGUUACUGAA					apparent Kd [5]: 13.9 nM; apparent Kd [6]: 16.5 nM
CUCUAACAAGGAUAUACAUGUCCCAGGAUCCUAUAGGCUUUACAUGAGGAUCACCCAUGUAGAAGGUGUAUUAC	18.7	16.4			
UUCUCACAUGAGGAUCACCCAUGUCUAAGGAGUACAGGAUAUGUGCCGUGAUUUUCGAGUACAGAAGGGUACAAUU			273	33.6	
AAAAUGGAUUGAACAUGAGGAUCACCCAUGUCCUGCCCGCAUUAGGAUAUCGAUAACUUGAGUACCGAGAAGGAAUGAUGAUCG			12.6	13.2	
CGUAAUAACUCACAGGAUAUGCGAGAGGAGACAUGAGGAUCACCCAUGUGACCAUGAAUAUUCCUGCAGAAGGGUGAUAAAUCAUU			13	18	
GAAAUAUAGUCAGGAUAUCAGGACAUGAGGAUCACCCAUGUACUGAAUGGGCUGGUGAAAAGAGAUGAGAAGGGACACACUAGA	6.23	5.78			
UAAGACGGGCGAGGAUAUACGAACUGGGUCAAAGUAGAAGGCGCGAGUCAUUGUUAUAAUCCAACAUGAGGAUCACCCAUGUCU			91.6	15.6	

Source: the EternaBench riboswitch data
